Compound activity: PubChem BioAssay, several laboratories
This is a sample that favours compounds with a hit; in the whole collection about 2.4% have one here.
STAT3 inh = IL-6 driven STAT3 reporter inhibitors, primary screen, U3A cells, luciferase, luminescence, MLSCN library; inhibition, % at 5.5 µM; 0.89% of 190,000 active; IL-6 STAT3-luciferase reporter; host cell line lacks STAT1; AID 862, 2007;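 active = inhibition above the mean inhibition across all screened compounds plus 3 SD, cut at about 44% in these data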;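 note: 0% = DMSO only wells and 100% = 100 µM nifuroxazide control wells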
bCat nuc transl = modulators of beta-catenin nuclear translocation, primary screen, imaging, HeLa cells, immunofluorescence, high-content; nuclear translocation activity, % at 5 µM; 0.3% of 190,000 active; AID 1665, 2009;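 active = nuclear translocation activity above 50% at 5 µM, with a well cell count of 50 or more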;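 note: per-cell ratio of nuclear to cytoplasmic median beta-catenin stain intensity; plate controls were DMSO negative control for no effect and GSK-3 inhibitor IX positive control for full effect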
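Signal – beta-catenin immunofluorescence imaging with DAPI · Test system – human HeLa cell line · Dosing – 5 µM primary single dose, 0.1% DMSO, 0.02–20 µM confirmation series · Measure – % activation, nuclear-to-cytoplasmic median beta-catenin signal ratio per cell · Incubation – 24 h compound exposure at 37°C, 5% CO2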
STAT1 inh = STAT1 signaling inhibitors, primary screen, cell-based, HTS, luciferase reporter. NIH 3T3 STAT1-luciferase reporter, IFN-gamma, luminescence. inhibition, % at 5.5 µM. 0.35% of 200,000 active. AID 920, 2007;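 active = inhibition above a set limit, the mean inhibition across all tested compounds plus 3 SD, cut at about 34% in these data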;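 note: 0% = IFN-gamma with DMSO and 100% = IFN-gamma with 300 µM nifuroxazide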
STAT3 activator = IL-6 driven STAT3 reporter potentiators, primary screen, U3A cells, luciferase, luminescence, MLSCN library | IL-6 STAT3-luciferase reporter; 100% = signal with IL-6 EC80 alone | activation (% of control), % at 5.6 µM | 0.91% of 190,000 active;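 active = activation above the screen-wide mean of compound activation plus 3 SD, cut at about 130% in these data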;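 note: 0% = background luminescence of wells with medium and substrate only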
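Test system: Human STAT1-deficient U3A cells with stable STAT3-luciferase reporter | Also added: Interleukin-6, 33 ng/mL | Timing: Compound pre-incubation 1 h before IL-6, then 6 h stimulation at 37 °C | Technique: Luciferase reporter luminescence | Read-out: Percent of IL-6-only median luminescence | Benchmarks: IL-6-only wells as 100% reference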
MT stabilize HCS = microtubule stabilizers in HeLa cells, primary screen, imaging, high-content imaging | AID 2205, 2009 | 0.83% of 200,000 active | % tubulin-high responders, % at 10 µM | HeLa tubulin immunostaining HCS, 24 h; share of cells brighter than vehicle mean+2SD;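 active = plate Z-score above 3 for both tubulin-high and condensed-nucleus cell shares, with cell loss under 80%, at 10 µM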;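 note: anti alpha tubulin signal scored within the nucleus-defined area of each cell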
* hit, by the source's call.

What do the screens show for `O=C(NC(=S)Nc1ccc(Cc2ccncc2)cc1)c1ccccc1`?
STAT3 inh: 9; bCat nuc transl: 3; STAT1 inh: -12; STAT3 activator: 94; MT stabilize HCS: 3

How did Cc1ccc(Cl)c2c1NC(=O)C2(O)CC(=O)c1ccccc1O (stereo unspecified) do in these assays?
STAT3 inh: -34; bCat nuc transl: -1; STAT1 inh: 5; STAT3 activator: 133*; MT stabilize HCS: 2

How did COc1ccc(C2C=C(c3ccc(Br)s3)Nc3ncnn32)cc1OC (stereo unspecified) do in these assays?
STAT3 inh: 0; bCat nuc transl: 58*; STAT1 inh: 1; STAT3 activator: 105; MT stabilize HCS: 29*

How did Cc1ccc(S(=O)(=O)NCc2ccc(C(=O)NCCN(Cc3ccccc3)C(C)C)cc2)cc1 do in these assays?
STAT3 inh: -3; bCat nuc transl: 0; STAT1 inh: 19; STAT3 activator: 104; MT stabilize HCS: 3

Results for Cc1cc(C)c(C#N)c(Sc2ccccc2N)n1 ?
STAT3 inh: -77; bCat nuc transl: -1; STAT1 inh: -43; STAT3 activator: 168*; MT stabilize HCS: 6

How did COc1ccc(N(C)C(=O)c2ccc3nc(-c4ccccc4)c(-c4ccccc4)nc3c2)cc1 do in these assays?
STAT3 inh: -7; bCat nuc transl: -1; STAT1 inh: -1; STAT3 activator: 111; MT stabilize HCS: 25*

Results for CN(C)c1ccc(/C=C/c2nc3ccccc3s2)cc1 ?
STAT3 inh: 108*; bCat nuc transl: 1; STAT1 inh: 91*; STAT3 activator: 14; MT stabilize HCS: 0

Results for COc1ccccc1S(=O)(=O)Cc1ccc(C(=O)N2CCN(c3ccccc3)CC2)o1 ?
STAT3 inh: 13; bCat nuc transl: -4; STAT1 inh: -4; STAT3 activator: 97; MT stabilize HCS: 2

How did CN=c1scc(-c2cccs2)n1/N=C/c1ccccc1O do in these assays?
STAT3 inh: 107*; STAT1 inh: 47*; STAT3 activator: 9; MT stabilize HCS: 3

What do the screens show for `COc1ccc(-n2ncc3c(NCC(C)C)ncnc32)cc1`?
STAT3 inh: 26; bCat nuc transl: -2; STAT1 inh: -69; STAT3 activator: 82; MT stabilize HCS: 4

How did COc1ccc(C2C(C(=O)c3ccccc3)N3c4ccccc4C=CC3C2[N+](=O)[O-])cc1 (stereo unspecified) do in these assays?
STAT3 inh: -38; bCat nuc transl: 11; STAT1 inh: 0; STAT3 activator: 133*; MT stabilize HCS: 51

What do the screens show for `NC(=O)c1ccccc1NC(=O)CCc1ccccc1`?
STAT3 inh: -9; bCat nuc transl: 0; STAT1 inh: -25; STAT3 activator: 113; MT stabilize HCS: 5

What do the screens show for `COc1ccc(OC)c(C2C(C#N)=C(N)Oc3cc(N)ccc32)c1` (stereo unspecified)?
STAT3 inh: 6; bCat nuc transl: 5; STAT1 inh: -5; STAT3 activator: 100; MT stabilize HCS: 9

How did CCOC(=O)CCCCC(=O)c1[nH]c(=O)[nH]c1CSc1nc(C)cc(C)n1 do in these assays?
STAT3 inh: 3; bCat nuc transl: 1; STAT1 inh: 6; STAT3 activator: 101; MT stabilize HCS: 4

How did COC(=O)c1cc2c(s1)-c1cc(F)ccc1OC2 do in these assays?
bCat nuc transl: 0

How did CSc1nc2ncc(C(=O)O)c(N)n2n1 do in these assays?
STAT3 inh: 11; bCat nuc transl: -1; STAT1 inh: 3; STAT3 activator: 94; MT stabilize HCS: 3

Results for O=C(N/N=C/C(Br)=C/c1ccccc1)c1ccncc1 ?
bCat nuc transl: -4

How did CN(C)CCCN(C(=O)/C=C/c1cccs1)c1nc2ccc(F)cc2s1 do in these assays?
STAT3 inh: 24; bCat nuc transl: 4; STAT1 inh: 7; STAT3 activator: 88; MT stabilize HCS: 2

What do the screens show for `CCOC(=O)C1=C(Cc2ccc(OC)cc2)C(=O)c2ccccc2C1=O`?
STAT3 inh: 43; bCat nuc transl: 2; STAT1 inh: 1; STAT3 activator: 66; MT stabilize HCS: 45*

What do the screens show for `Cc1c(C(=O)C(=O)N2c3ccccc3CC2C)c2ccccc2n1C` (stereo unspecified)?
STAT3 inh: 6; bCat nuc transl: 6; STAT1 inh: 4; STAT3 activator: 97; MT stabilize HCS: 17*

How did FC(F)(F)c1ccc(N=Cc2sc(N3CCOCC3)nc2-c2ccccc2)cc1 do in these assays?
STAT3 inh: 0; bCat nuc transl: -2; STAT1 inh: -5; STAT3 activator: 99; MT stabilize HCS: 8
